Test results as given in ChEMBL document CHEMBL4622928, “Discovery of 5-(4-methylpiperazin-1-yl)-2-nitroaniline derivatives as a new class of SIRT6 inhibitors” (Bioorg Med Chem Lett, 2020).
The source made the active and inactive calls. The calls are words filed in the database; no cut-off is given here.

How the values were obtained:
[1] = target: T1, NAD-dependent protein deacylase sirtuin-6 (Homo sapiens, UniProt Q8N6T7); assay: Inhibition of SIRT6 (unknown origin) using Ac-RYQK(Ac)-AMC as substrate by Fluor de Lys assay
T1 sequence (Q8N6T7 whole entry): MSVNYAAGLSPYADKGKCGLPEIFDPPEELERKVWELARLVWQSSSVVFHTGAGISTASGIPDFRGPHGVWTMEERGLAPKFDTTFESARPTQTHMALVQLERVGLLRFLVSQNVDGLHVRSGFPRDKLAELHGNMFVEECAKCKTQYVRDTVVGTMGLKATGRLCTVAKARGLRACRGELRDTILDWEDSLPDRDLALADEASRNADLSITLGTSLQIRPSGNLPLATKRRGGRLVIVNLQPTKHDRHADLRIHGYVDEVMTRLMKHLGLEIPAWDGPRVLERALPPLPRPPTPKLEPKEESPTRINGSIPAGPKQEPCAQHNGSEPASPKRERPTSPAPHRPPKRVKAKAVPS

[2] = target: T1, NAD-dependent protein deacylase sirtuin-6; assay: Binding affinity to SIRT6 (unknown origin) assessed as change in melting temperature at 40 uM by differential scanning fluorimetry
[3] = target: T1, NAD-dependent protein deacylase sirtuin-6; assay: Binding affinity to SIRT6 (unknown origin) by surface plasmon resonance assay
Mus musculus = assay: Antidiabetic activity in mouse model of type-2 diabetes mellitus assessed as reduction in blood glucose at 7.5 to 30 mg/kg, ip; assay type: functional, organism-based
In short: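 High-fat-diet-fed mice served as the type 2 diabetes model. Compound was given by intraperitoneal injection, and blood glucose and body weight were followed over time.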

Histone deacetylase 1 = Histone deacetylase 1 (Homo sapiens, UniProt Q13547); assay: Inhibition of HDAC1 (unknown origin)
Histone deacetylase 1, sequence (Q13547 whole entry): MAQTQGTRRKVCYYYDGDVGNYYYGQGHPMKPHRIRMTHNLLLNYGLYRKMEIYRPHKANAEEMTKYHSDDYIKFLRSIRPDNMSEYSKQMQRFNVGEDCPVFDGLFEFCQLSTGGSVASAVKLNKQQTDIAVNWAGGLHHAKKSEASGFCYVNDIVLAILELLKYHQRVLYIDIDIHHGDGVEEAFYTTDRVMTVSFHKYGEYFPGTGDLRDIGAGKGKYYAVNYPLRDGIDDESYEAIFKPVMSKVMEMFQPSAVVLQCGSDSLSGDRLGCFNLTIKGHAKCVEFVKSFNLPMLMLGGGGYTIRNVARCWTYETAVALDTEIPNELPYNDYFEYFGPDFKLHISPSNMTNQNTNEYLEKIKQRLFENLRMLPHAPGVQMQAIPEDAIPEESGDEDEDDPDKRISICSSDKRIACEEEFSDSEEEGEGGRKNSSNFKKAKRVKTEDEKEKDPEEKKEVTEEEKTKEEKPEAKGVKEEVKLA
In short: (§1)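 Each deacetylase was run in a Fluor de Lys (FDL) fluorogenic deacetylation assay as a selectivity screen, with compound tested at concentrations up to 200 μM. IC50 was estimated from the dose-response.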

Histone deacetylase 2 = Histone deacetylase 2 (Homo sapiens, UniProt Q92769); assay: Inhibition of HDAC2 (unknown origin); in short: as §1
Histone deacetylase 2, sequence (Q92769 whole entry): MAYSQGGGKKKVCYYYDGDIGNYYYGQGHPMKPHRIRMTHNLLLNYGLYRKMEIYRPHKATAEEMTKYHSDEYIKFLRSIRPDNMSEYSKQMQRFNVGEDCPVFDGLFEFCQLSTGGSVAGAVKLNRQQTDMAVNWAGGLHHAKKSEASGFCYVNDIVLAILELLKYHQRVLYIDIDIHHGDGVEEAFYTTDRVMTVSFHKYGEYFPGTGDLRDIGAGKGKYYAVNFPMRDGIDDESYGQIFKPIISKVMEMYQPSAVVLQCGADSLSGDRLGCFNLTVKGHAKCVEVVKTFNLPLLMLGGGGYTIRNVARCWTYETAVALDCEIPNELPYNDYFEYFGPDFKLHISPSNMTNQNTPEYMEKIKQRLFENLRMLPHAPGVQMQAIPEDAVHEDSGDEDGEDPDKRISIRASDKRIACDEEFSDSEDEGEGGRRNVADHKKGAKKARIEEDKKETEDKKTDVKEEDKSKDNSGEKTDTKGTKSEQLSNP

Histone deacetylase 4 = Histone deacetylase 4 (Homo sapiens, UniProt P56524); assay: Inhibition of HDAC4 (unknown origin); in short: as §1
Histone deacetylase 4, sequence (P56524 whole entry): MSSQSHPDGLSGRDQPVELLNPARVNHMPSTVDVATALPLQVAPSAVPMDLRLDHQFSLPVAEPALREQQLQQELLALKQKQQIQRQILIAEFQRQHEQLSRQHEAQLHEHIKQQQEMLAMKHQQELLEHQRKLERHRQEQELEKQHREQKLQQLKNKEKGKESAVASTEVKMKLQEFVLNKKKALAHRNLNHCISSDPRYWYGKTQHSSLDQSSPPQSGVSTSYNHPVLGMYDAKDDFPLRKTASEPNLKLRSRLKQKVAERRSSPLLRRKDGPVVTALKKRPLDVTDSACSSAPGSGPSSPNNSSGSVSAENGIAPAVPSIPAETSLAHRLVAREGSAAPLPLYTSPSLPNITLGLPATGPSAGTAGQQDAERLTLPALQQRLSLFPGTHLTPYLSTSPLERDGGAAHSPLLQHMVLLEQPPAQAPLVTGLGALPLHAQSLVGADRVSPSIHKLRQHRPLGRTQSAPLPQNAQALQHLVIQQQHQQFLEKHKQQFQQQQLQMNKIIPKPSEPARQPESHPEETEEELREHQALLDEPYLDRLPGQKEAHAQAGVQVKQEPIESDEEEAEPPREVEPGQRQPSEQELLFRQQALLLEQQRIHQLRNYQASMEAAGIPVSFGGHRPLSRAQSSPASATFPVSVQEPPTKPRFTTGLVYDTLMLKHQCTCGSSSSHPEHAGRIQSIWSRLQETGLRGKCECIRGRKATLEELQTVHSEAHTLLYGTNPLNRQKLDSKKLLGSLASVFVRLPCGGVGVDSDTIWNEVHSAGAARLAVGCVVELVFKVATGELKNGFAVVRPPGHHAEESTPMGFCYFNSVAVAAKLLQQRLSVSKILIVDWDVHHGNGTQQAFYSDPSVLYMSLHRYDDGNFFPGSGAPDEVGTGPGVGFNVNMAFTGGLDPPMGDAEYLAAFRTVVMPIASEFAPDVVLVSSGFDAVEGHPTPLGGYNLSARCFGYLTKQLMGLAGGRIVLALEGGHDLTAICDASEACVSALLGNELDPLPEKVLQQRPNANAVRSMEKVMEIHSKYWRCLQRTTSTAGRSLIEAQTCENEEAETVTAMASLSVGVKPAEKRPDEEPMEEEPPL

Histone deacetylase 5 = Histone deacetylase 5 (Homo sapiens, UniProt Q9UQL6); assay: Inhibition of HDAC5 (unknown origin); in short: as §1
Histone deacetylase 5, sequence (Q9UQL6 whole entry): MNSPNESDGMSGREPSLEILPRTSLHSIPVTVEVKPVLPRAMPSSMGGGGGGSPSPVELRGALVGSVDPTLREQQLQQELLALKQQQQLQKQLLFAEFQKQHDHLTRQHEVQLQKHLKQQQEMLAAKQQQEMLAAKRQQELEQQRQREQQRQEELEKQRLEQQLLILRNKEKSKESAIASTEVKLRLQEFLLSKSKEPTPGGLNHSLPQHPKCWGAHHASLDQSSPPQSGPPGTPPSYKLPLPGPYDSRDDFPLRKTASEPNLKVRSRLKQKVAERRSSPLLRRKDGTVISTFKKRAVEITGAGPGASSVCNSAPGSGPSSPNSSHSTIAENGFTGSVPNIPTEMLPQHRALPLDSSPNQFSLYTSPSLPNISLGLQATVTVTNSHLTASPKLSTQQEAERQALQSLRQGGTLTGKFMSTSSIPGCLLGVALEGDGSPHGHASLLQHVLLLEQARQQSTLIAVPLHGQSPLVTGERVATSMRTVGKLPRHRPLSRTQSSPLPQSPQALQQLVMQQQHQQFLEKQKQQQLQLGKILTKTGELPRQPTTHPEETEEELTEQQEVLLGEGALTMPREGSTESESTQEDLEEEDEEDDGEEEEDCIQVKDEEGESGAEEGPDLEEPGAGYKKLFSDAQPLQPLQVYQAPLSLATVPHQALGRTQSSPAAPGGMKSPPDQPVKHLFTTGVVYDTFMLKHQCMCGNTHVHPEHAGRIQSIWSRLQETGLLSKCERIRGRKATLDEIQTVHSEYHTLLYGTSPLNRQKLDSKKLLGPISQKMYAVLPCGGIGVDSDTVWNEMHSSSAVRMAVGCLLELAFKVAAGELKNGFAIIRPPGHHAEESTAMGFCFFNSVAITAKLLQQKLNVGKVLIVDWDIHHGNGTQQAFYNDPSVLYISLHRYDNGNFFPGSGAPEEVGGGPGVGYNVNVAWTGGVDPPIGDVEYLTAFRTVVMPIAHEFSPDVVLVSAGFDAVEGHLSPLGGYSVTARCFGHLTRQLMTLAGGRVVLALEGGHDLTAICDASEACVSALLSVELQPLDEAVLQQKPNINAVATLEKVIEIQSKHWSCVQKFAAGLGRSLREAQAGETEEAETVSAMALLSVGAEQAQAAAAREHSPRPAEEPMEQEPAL

[4] = target: T2, Protein deacetylase HDAC6 (Homo sapiens, UniProt Q9UBN7); assay: Inhibition of HDAC6 (unknown origin); in short: as §1
T2 sequence (Q9UBN7 whole entry): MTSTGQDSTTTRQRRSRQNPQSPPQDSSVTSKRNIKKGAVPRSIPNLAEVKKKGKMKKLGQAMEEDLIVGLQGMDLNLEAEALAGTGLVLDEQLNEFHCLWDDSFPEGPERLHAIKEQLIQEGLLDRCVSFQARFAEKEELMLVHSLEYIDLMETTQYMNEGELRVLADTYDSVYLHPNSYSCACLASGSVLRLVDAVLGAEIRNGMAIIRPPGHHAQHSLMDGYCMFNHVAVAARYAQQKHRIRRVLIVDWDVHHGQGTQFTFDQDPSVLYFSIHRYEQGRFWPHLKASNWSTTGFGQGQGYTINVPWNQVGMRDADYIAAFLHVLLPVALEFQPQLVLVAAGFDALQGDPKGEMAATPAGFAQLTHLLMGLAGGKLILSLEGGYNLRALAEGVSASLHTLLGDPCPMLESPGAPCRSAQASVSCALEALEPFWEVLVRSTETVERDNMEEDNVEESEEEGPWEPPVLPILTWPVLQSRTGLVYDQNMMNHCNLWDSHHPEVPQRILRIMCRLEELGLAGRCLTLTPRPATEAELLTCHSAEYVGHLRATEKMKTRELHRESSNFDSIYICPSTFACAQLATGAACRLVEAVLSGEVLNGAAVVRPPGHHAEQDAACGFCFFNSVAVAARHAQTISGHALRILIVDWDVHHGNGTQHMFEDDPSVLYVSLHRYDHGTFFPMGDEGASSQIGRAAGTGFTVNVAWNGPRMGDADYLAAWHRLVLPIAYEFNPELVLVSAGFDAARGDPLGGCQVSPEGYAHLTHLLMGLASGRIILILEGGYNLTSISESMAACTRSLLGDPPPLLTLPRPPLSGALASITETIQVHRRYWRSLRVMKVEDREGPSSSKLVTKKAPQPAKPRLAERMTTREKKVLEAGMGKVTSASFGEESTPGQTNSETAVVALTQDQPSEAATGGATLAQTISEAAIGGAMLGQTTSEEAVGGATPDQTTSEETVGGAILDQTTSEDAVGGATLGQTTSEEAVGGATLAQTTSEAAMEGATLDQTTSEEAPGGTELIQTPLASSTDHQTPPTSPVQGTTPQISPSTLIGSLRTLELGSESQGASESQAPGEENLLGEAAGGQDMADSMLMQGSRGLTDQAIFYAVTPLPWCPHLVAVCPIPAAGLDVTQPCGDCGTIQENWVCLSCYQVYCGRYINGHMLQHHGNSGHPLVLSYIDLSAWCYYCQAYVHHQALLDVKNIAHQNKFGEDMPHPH

Histone deacetylase 7 = target: T3, Histone deacetylase 7 (Homo sapiens, UniProt Q8WUI4); assay: Inhibition of HDAC7 (unknown origin); in short: as §1
T3 sequence (Q8WUI4 whole entry): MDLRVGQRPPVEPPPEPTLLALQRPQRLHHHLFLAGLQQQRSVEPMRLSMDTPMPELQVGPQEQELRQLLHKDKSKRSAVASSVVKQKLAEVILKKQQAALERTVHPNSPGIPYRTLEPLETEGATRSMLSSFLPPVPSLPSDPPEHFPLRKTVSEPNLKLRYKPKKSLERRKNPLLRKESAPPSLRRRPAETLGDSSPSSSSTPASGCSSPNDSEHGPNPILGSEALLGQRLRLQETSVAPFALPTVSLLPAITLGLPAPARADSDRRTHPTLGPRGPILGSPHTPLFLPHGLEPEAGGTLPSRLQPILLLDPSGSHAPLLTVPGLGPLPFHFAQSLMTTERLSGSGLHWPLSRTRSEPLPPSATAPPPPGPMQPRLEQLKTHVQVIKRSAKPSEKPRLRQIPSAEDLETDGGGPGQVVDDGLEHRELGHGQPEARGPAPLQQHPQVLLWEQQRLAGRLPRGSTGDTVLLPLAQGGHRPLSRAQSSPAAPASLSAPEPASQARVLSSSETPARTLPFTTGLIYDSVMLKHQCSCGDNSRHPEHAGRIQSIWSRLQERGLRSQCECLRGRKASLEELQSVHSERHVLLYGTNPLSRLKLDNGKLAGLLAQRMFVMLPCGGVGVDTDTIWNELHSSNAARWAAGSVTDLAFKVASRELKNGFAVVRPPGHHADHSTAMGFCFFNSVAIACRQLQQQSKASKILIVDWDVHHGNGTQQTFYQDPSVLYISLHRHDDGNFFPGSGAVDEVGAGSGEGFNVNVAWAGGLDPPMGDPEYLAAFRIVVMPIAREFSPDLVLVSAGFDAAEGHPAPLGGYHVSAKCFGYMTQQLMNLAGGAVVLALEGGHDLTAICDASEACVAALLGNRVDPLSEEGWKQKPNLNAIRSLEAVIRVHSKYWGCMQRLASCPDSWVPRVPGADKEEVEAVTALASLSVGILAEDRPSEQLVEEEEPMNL

Histone deacetylase 9 = Histone deacetylase 9 (Homo sapiens, UniProt Q9UKV0); assay: Inhibition of HDAC9 (unknown origin); in short: as §1
Histone deacetylase 9, sequence (Q9UKV0 whole entry): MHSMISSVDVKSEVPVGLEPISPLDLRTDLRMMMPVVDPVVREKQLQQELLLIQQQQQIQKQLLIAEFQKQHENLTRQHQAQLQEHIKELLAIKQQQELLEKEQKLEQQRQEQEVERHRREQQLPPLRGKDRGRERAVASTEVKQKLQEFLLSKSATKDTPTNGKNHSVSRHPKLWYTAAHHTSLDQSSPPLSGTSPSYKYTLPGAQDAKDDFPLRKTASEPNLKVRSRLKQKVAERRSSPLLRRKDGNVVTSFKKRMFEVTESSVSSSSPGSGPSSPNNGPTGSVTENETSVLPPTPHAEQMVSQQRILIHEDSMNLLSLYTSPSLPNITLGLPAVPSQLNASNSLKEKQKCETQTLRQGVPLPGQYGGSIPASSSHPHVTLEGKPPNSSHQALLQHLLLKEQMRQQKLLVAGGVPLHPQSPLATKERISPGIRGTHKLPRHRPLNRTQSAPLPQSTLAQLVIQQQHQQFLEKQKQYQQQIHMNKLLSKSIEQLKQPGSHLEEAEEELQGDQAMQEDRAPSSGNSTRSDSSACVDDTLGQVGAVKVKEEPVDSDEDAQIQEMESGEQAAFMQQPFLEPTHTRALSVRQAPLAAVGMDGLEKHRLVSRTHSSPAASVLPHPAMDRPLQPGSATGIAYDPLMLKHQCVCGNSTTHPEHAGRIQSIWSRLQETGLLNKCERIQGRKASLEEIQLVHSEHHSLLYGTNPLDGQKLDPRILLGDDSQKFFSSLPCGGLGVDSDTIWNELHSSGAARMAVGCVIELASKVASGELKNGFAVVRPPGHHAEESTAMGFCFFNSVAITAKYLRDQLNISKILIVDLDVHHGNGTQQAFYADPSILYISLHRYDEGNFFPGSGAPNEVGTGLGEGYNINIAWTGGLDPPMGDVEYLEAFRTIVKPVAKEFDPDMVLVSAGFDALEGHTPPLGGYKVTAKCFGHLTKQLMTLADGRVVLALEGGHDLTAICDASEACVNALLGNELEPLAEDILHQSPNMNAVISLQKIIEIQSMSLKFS

[5] = target: T1, NAD-dependent protein deacylase sirtuin-6; assay: Inhibition of SIRT6 in human BxPC3 cells assessed as increase in H3K9Ac expression measured after 48 hrs by Western blot analysis; assay type: cell-based; settings: BXPC-3
In short: (§2)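 BxPC-3 cells were exposed to 0.78, 1.56, 3.13, 6.25, 12.5 and 25 μM compound for 48 h. Histone H3K9ac and H3K18ac levels were then assessed by western blot, with β-actin as the loading control. Acetylation increase is read as cellular SIRT6 deacetylase inhibition.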

[6] = target: T1, NAD-dependent protein deacylase sirtuin-6; assay: Inhibition of SIRT6 in human BxPC3 cells assessed as increase in […] expression measured after 48 hrs by Western blot analysis; assay type: cell-based; settings: BXPC-3; in short: as §2

CN1CCN(c2ccc([N+](=O)[O-])c(N)c2)CC1
IC50 [1]: 4.93 µM
ΔTm [2]: 1.88 °C
Kd [3]: 9.76 µM
Activity (Mus musculus): Active
IC50 (Histone deacetylase 1): > 200 µM
IC50 (Histone deacetylase 2): > 200 µM
IC50 (Histone deacetylase 4): > 200 µM
IC50 (Histone deacetylase 5): > 200 µM
IC50 [4]: > 200 µM
IC50 (Histone deacetylase 7): > 200 µM
IC50 (Histone deacetylase 9): > 200 µM
inhibition [5]: Dose-dependent effect
inhibition [6]: Dose-dependent effect
